# Data: ChEMBL document CHEMBL3045729, “Anti-tobacco mosaic virus (TMV) triterpenoid saponins from the leaves of Ilex oblonga” (J Agric Food Chem, 2007)
# Key:
# [1] = tested on: Tobacco mosaic virus; assay: Antiviral activity against Tobacco mosaic virus (TMV) inoculated in Nicotiana tabacum cv. K326 leaves assessed as inhibition of virus multiplication at 0.2 mg/ml at 25 degC measured after 48 hr by indirect ELISA/leaf-disk method; assay type: functional
# In short: (§1)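 N. tabacum cv. K326 leaves mechanically inoculated with TMV at 10 µg/mL. After 7 h, 10-mm disks were floated on compound solutions (DMSO, diluted with water) for 48 h at 25 ± 1 °C. Solvent-only and healthy-leaf disks were controls; six repetitions. Ground disks were assayed by indirect ELISA (OD405) against an in-plate TMV standard curve. Inhibition was calculated relative to the solvent control.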
# [2] = tested on: Tobacco mosaic virus; assay: Antiviral activity against Tobacco mosaic virus (TMV) inoculated in Nicotiana tabacum cv. K326 leaves assessed as inhibition of virus multiplication at 0.05 mg/ml at 25 degC measured after 48 hr by indirect ELISA/leaf-disk method; assay type: functional; in short: as §1
# [3] = tested on: Tobacco mosaic virus; assay: Antiviral activity against Tobacco mosaic virus (TMV) inoculated in Nicotiana tabacum cv. K326 leaves assessed as inhibition of virus multiplication at 0.1 mg/ml at 25 degC measured after 48 hr by indirect ELISA/leaf-disk method; assay type: functional; in short: as §1
# [4] = tested on: Tobacco mosaic virus; assay: Antiviral activity against Tobacco mosaic virus (TMV) inoculated in Nicotiana tabacum cv. K326 leaves assessed as inhibition of virus multiplication at 0.4 mg/ml at 25 degC measured after 48 hr by indirect ELISA/leaf-disk method; assay type: functional; in short: as §1
# [5] = tested on: Tobacco mosaic virus; assay: Antiviral activity against Tobacco mosaic virus (TMV) inoculated in Nicotiana tabacum cv. K326 leaves assessed as inhibition of virus multiplication at 25 degC measured after 48 hr by indirect ELISA/leaf-disk method; assay type: functional, organism-based; in short: as §1
# [6] = tested on: Tobacco mosaic virus; assay: Antiviral activity against Tobacco mosaic virus (TMV) inoculated in Nicotiana tabacum cv. K326 leaves assessed as inhibition of virus multiplication at 0.025 mg/ml at 25 degC measured after 48 hr by indirect ELISA/leaf-disk method; assay type: functional; in short: as §1
EC50 [5],SMILES,inhibition at 200 µg/mL [1],inhibition at 50 µg/mL [2],inhibition at 100 µg/mL [3],inhibition at 400 µg/mL [4],inhibition at 25 µg/mL [6]
,C[C@@H]1CC[C@]2(C(=O)O[C@@H]3O[C@H](CO)[C@@H](O)[C@H](O)[C@H]3O)CC[C@]3(C)C(=CC[C@@H]4[C@@]5(C)CC[C@H](O)C(C)(C)[C@@H]5CC[C@]43C)[C@@H]2[C@]1(C)O,27%,,,,
80 µg/mL,CC1(C)CC[C@]2(C(=O)O[C@@H]3O[C@H](CO)[C@@H](O)[C@H](O)[C@H]3O)CC[C@]3(C)C(=CC[C@@H]4[C@@]5(C)CC[C@H](O)C(C)(C)[C@@H]5CC[C@]43C)[C@@H]2[C@@H]1O,84.5%,25.3%,65.7%,89.2%,7.6%
,C[C@@H]1CC[C@]2(C(=O)O[C@@H]3O[C@H](CO)[C@@H](O)[C@H](O)[C@H]3O)CC[C@]3(C)C(=CC[C@@H]4[C@@]5(C)C[C@@H](O)[C@H](O)[C@@](C)(CO)[C@@H]5CC[C@]43C)[C@@H]2[C@]1(C)O [NIGAICHIGOSIDE F1],24.9%,,,,
,C[C@@H]1CC[C@]2(C(=O)O[C@@H]3O[C@H](CO)[C@@H](O)[C@H](O)[C@H]3O)CC[C@]3(C)C(=CC[C@@H]4[C@@]5(C)CC[C@H](O[C@@H]6OC[C@@H](O)[C@H](O)[C@H]6O)C(C)(C)[C@@H]5CC[C@]43C)[C@@H]2[C@]1(C)O [OBLONGANOSIDE H],37.4%,,,,
,C[C@@H]1CC[C@]2(C(=O)O[C@@H]3O[C@H](CO)[C@@H](O)[C@H](O)[C@H]3O)CC[C@]3(C)C(=CC[C@@H]4[C@@]5(C)CC[C@H](O[C@@H]6OC[C@@H](O)[C@H](O)[C@H]6O)[C@@](C)(CO)[C@@H]5CC[C@]43C)[C@@H]2[C@]1(C)O [OBLONGANOSIDE I],31.7%,,,,
,C[C@@H]1CC[C@]2(C(=O)O[C@@H]3O[C@H](CO)[C@@H](O)[C@H](O)[C@H]3O)CC[C@]3(C)C(=CC[C@@H]4[C@@]5(C)CC[C@@H]6O[C@H](CO)OC[C@@]6(C)[C@@H]5CC[C@]43C)[C@@H]2[C@]1(C)O [OBLONGANOSIDE J],28.1%,,,,
76 µg/mL,CC1(C)CC[C@]2(C(=O)O[C@@H]3O[C@H](CO)[C@@H](O)[C@H](O)[C@H]3O)CC[C@]3(C)C(=CC[C@@H]4[C@@]5(C)CC[C@H](O[C@@H]6OC[C@@H](O)[C@H](O)[C@H]6O)C(C)(C)[C@@H]5CC[C@]43C)[C@@H]2[C@@H]1O [OBLONGANOSIDE K],85.7%,31.4%,63.9%,88.5%,13.1%
,CC1(C)[C@@H](O[C@@H]2OC[C@@H](O)[C@H](O)[C@H]2O)CC[C@]2(C)[C@H]3CC=C4[C@@H]5C[C@](C)(CO)CC[C@]5(C(=O)O[C@@H]5O[C@H](CO)[C@@H](O)[C@H](O)[C@H]5O)CC[C@@]4(C)[C@]3(C)CC[C@@H]12 [OBLONGANOSIDE L],46.9%,,,,
85 µg/mL,CC1(C)CC[C@]2(C(=O)O[C@@H]3O[C@H](CO)[C@@H](O)[C@H](O)[C@H]3O)CC[C@]3(C)C(=CC[C@@H]4[C@@]5(C)CC[C@H](O[C@@H]6OC[C@@H](O)[C@H](O)[C@H]6O)[C@@](C)(CO)[C@@H]5CC[C@]43C)[C@@H]2[C@@H]1O [OBLONGANOSIDE M],78.5%,32.7%,61.5%,85.3%,5.2%
,C[C@@H]1CC[C@]2(C(=O)O[C@@H]3O[C@H](CO)[C@@H](O)[C@H](O)[C@H]3O)CC[C@]3(C)C(=CC[C@@H]4[C@@]5(C)CC[C@H](O)[C@@](C)(CO)[C@@H]5CC[C@]43C)[C@@H]2[C@]1(C)O [PEDUNCULOSIDE],41.5%,,,,
